This is a sample that favours compounds with a hit; in the whole collection about 2.4% have one here.
Casp6 inh – inhibitors of human caspase-6 | purified caspase-6, Z-VEID-R110 cleavage fluorescence | inhibition, % at 12.5 µM | 0.53% of 350,000 active | AID 686996;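 active means mean inhibition across replicates at least about 35%, with every replicate also reaching that limit, limit read from the data; inconclusive means only one of the two criteria met; inactive means neither criterion met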
Target sequence (P55212 24-179 limits assumed): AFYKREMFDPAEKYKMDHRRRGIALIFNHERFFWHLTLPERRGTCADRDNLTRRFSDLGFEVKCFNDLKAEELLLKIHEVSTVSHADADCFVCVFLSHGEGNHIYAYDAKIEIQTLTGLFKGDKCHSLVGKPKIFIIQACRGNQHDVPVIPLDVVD
Target sequence (P55212 194-293 limits assumed): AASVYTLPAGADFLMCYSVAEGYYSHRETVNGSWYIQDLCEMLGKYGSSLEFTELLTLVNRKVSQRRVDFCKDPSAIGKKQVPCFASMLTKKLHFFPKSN
Ecoli rRNA inh – selective bacterial rRNA inhibition in E. coli. E. coli WT GFP vs humanized-ribosome RFP mutants, fluorescence, 24 h; stronger effect = lower value; DMSO median 0, no signal -100. GFP signal change (wild-type ribosome), % (no concentration beside the values). 1.6% of 350,000 active. AID 720706;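 active means significant combined selectivity score with lowered wild-type GFP, culture density cut under 30%, mutant RFP and density less affected; inactive means any of these conditions unmet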
S100A4 MyoIIA – inhibitors of human S100A4 binding to myosin IIA peptide; P26447; S100A4/TAMRA-MyoIIA peptide fluorescence polarization; inhibition, % at 10.7 µM; 0.14% of 360,000 active; AID 652163;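 active means mean inhibition of at least 70% across replicates, with every replicate also reaching that level; inconclusive means mean inhibition reaches 70% but some replicates fall short; inactive means mean inhibition below 70%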
Target sequence (P26447 whole entry, looked up): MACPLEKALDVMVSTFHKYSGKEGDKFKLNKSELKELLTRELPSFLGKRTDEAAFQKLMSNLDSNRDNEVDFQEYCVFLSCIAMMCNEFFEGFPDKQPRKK
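assay system = human S100A4 monomer with TAMRA-labelled myosin IIA peptide | also added = labelled myosin peptide probe, 5 nM | incubation = 5 min between mix addition and reading | control set = DMSO and TFP controls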
ERAP1 HTS inh – ERAP1 (human) enzyme inhibition. Q9NZ08. AID 652197. inhibition, % at 10.7 µM. 0.15% of 340,000 active. recombinant ERAP1, Leu-AMC fluorescence, 60 min;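 active means mean replicate inhibition of at least 30%, or all replicates individually reaching that 30% level; inactive means mean below 30% and not every replicate reaching it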
ARNT-TACC3 inh – disrupts binding between human ARNT and TACC3 | Q9Y6A5 | AlphaScreen His-ARNT PAS-B/GST-TACC3 binding, luminescence; TACC3 fragment carries E629A point mutation | inhibition, % at 9.99 µM | 0.66% of 390,000 active | AID 623870;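 active means mean inhibition of replicates at least 50% and at least half of replicates each reaching 50%; inconclusive means half or more replicates reach 50% but mean below 50%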
PGC1a acetyl inh – lowers PGC1a acetylation signal in U2OS cells; inhibition, % at 15.6 µM; AlphaScreen anti-acetyl-lysine; with virally co-expressed GCN5 acetyltransferase; AID 651687; 0.17% of 350,000 active;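 active means every replicate shows inhibition of at least 40%; inconclusive means mean inhibition at least 40% but some replicate below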
AID977621 – wild-type E. coli growth inhibition versus H69 humanized strain – H69 mutant RFP, wild-type GFP, cherry-pick, dose response. 1,900 tested, under 10 active. activity change, negative = inhibition at 50 µM. shares compounds with Ecoli rRNA inh. fluorescence, 24 h;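 active means Wild-type ribosome reporter drop at least double the humanized mutant ribosome reporter drop, growth loss under a set limit; inconclusive means no clear call, values can overlap the other calls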;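 further: wild-type GFP and H69 mutant RFP strains grown together 50/50 in each well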
AID977628 – E. coli growth inhibition, wild-type GFP versus h24 humanized RFP strain, dose response, h24 mutant RFP vs wild-type GFP, cherry-pick; shares compounds with Ecoli rRNA inh; E. coli WT GFP strain growth, fluorescence, 24 h; activity change, negative = inhibition at 50 µM; 1,900 tested, under 10 active;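 active means compound lowering the normal-ribosome reporter at least twice as much as the humanized-ribosome reporter, growth loss under a set limit; inconclusive means no clear call, values can overlap the other calls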;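 further: wild-type GFP and h24 humanized RFP strains co-cultured 1 to 1 per well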
Large screens that a line does not name were inactive (follow-up assays come after a bar, where shown).

COc1cccc(CNC(=O)CCSCc2ccccc2F)c1	Ecoli rRNA inh -28.8 | AID977621 inactive
C[C@@H]1CN([C@H](C)CO)C(=O)c2cccc(NC(=O)c3cnccn3)c2O[C@H]1CN(C)C(=O)Nc1ccccc1	none
CCOc1cc(/C=C(\CC(=O)O)c2nc3ccccc3s2)ccc1OC	Ecoli rRNA inh -20.5 (no result: PGC1a acetyl inh) | AID977621 inactive | AID977628 inactive
CCC1CCCCN1C(=O)CSc1nnc(-c2cccc(Cl)c2)o1 (stereo not drawn)	Ecoli rRNA inh -25.5 (no result: PGC1a acetyl inh) | AID977621 inactive | AID977628 inactive
O=C(NCCc1ccncc1)Nc1ccc(Cl)cc1	none (no result: Casp6 inh, Ecoli rRNA inh, S100A4 MyoIIA, ERAP1 HTS inh)
CC(=O)Nc1cccc(OCc2ccc([N+](=O)[O-])cc2)c1	Ecoli rRNA inh -23.1 (no result: ARNT-TACC3 inh, PGC1a acetyl inh) | AID977621 inactive | AID977628 inactive
CN(C)c1ccc(-c2nnn(Cc3ccccc3Br)n2)cc1	Ecoli rRNA inh -19.1 | AID977621 inconclusive
O=C(Nc1ccccc1N1CCOCC1)C1CCCCN1S(=O)(=O)c1ccccc1 (stereo not drawn)	Ecoli rRNA inh -31.0 | AID977621 inactive | AID977628 inactive
COc1ccc(C(=O)C[n+]2ccc3c(c2)nc(-c2cc(OC)c(OC)cc2OC)n3C)cc1	Ecoli rRNA inh -27.9 | AID977621 inconclusive | AID977628 inactive
Cc1ccc(-c2csc(N/N=C/c3ccco3)n2)cc1	none (no result: Casp6 inh, Ecoli rRNA inh, S100A4 MyoIIA, ERAP1 HTS inh)
Cc1noc(C)c1NC(=O)N(C)C[C@@H]1Oc2c(NC(=O)Nc3ccc(F)cc3)cccc2C(=O)N([C@H](C)CO)C[C@@H]1C	none
COc1ccc(NC(=O)c2nc[nH]c2C(=O)N(C)Cc2ccccc2)cc1	Ecoli rRNA inh -19 (no result: ARNT-TACC3 inh) | AID977621 inconclusive
C[C@H]1CN([C@@H](C)CO)C(=O)c2cc(NS(=O)(=O)c3ccccc3)ccc2O[C@H]1CN(C)Cc1ccc2c(c1)OCO2	none (no result: ARNT-TACC3 inh)
C[C@@H]1CN([C@@H](C)CO)C(=O)c2cccc(NS(=O)(=O)c3ccc(F)cc3)c2O[C@H]1CN(C)C(=O)Nc1ccccc1	none (no result: Casp6 inh, Ecoli rRNA inh)
Cc1ccc(NS(=O)(=O)c2cccc3nsnc23)cc1	none
CN(Cc1ccc(F)cc1)C(=O)CN1CCN(S(=O)(=O)c2ccc3c(c2)OCCCO3)CC1	Ecoli rRNA inh -17.6 (no result: ARNT-TACC3 inh, PGC1a acetyl inh) | AID977628 inconclusive
CC(C)n1cc(CN2CCCC(C(=O)Nc3cccc(-c4cc5ccccc5[nH]4)c3)C2)cn1 (stereo not drawn)	none (no result: ARNT-TACC3 inh)
COc1ccc(C(CC(=O)c2ccc(O)cc2)S(=O)(=O)c2ccc(C)cc2)cc1 (stereo not drawn)	Ecoli rRNA inh -24 | AID977621 inactive | AID977628 inactive
CC(C)C[C@H]1COc2cc(Br)ccc2S(=O)(=O)N1	Ecoli rRNA inh -22.0 (no result: ERAP1 HTS inh, ARNT-TACC3 inh) | AID977621 inactive | AID977628 inconclusive
CN(C)C(=O)C[C@H]1C=C[C@@H](NC(=O)C2CCOCC2)[C@@H](CO)O1	none (no result: ARNT-TACC3 inh, PGC1a acetyl inh)
CCOC(=O)c1cc2c(c(-c3cccc(-c4cccc(OC)c4)c3)n1)[C@H](CCO)N(S(=O)C(C)(C)C)C2 (stereo partly drawn)	none
COc1ccc(NC(=O)CSc2nnc(C)c(=O)n2N)cc1	none (no result: Ecoli rRNA inh, PGC1a acetyl inh)
C[C@@H]1CCCCO[C@@H](CN(C)C(=O)NC2CCCCC2)[C@@H](C)CN([C@@H](C)CO)C(=O)c2cc(N(C)C)ccc2O1	none
Cc1cc(C(=O)Nc2ccc3ccccc3c2)oc1C	none
NC(=O)c1cc(NC(=O)c2cc(Br)c(Br)s2)cc(C(N)=O)c1	Ecoli rRNA inh -23.9 (no result: PGC1a acetyl inh) | AID977628 inconclusive
COc1ccc(CCN(Cc2nc3ccccc3c(=O)[nH]2)C(=O)c2ccco2)cc1	none (no result: Casp6 inh, Ecoli rRNA inh, S100A4 MyoIIA, ERAP1 HTS inh)
C[C@@H]1CN([C@H](C)CO)C(=O)c2cc(-c3cccc(F)c3)cnc2O[C@H]1CN(C)S(=O)(=O)c1cccc(F)c1	none
CCOc1cc(/C=N/Nc2nc(C)cc(=O)[nH]2)ccc1O	none
CN(C(=O)COC(=O)CSc1ccc(C(N)=O)cc1[N+](=O)[O-])C1CCCCC1	Ecoli rRNA inh -16 (no result: PGC1a acetyl inh) | AID977621 inactive | AID977628 inactive
CCc1sc(C(=O)Nc2nccs2)cc1C	none (no result: PGC1a acetyl inh)
Cc1ccccc1-c1ccc2c(c1)O[C@H](CN(C)CC1CC1)[C@H](C)CN([C@@H](C)CO)S2(=O)=O	none
CCN(CC)CCN(C(=O)c1ccc2c(c1)CCCC2)c1nc2ccc(F)cc2s1	Ecoli rRNA inh -23.4 | AID977621 inactive
COc1ccc(/C=N/NC(=O)c2cnccn2)c(OC)c1OC	none
CN(c1ccccc1)S(=O)(=O)c1cccc(NC(=O)CCNC(=O)c2ccccc2)c1	none (no result: ARNT-TACC3 inh)
CCN(c1ccccc1)S(=O)(=O)c1ccc(Cl)c(C(=O)NCc2ccco2)c1	Ecoli rRNA inh -20.6 (no result: ARNT-TACC3 inh) | AID977621 inactive
O=S(=O)(c1cccs1)N1CCCCN2[C@H](CO)[C@H](c3ccc(C4=CCCC4)cc3)[C@@H]2C1	none
O=C(Cc1cccc(NC(=O)C2CCCN(C(=O)CCc3ccccc3)C2)c1)Nc1cccc(C(=O)N2CCCC2)c1 (stereo not drawn)	Ecoli rRNA inh -19.0 (no result: Casp6 inh, ERAP1 HTS inh) | AID977621 inconclusive
O=C(CN1CCc2ccccc2C1)Nc1ccc(F)cc1F	Ecoli rRNA inh -21 | AID977621 inactive | AID977628 inconclusive
CC(=O)c1c(N2CCOCC2)nc2ccc(Cl)cc2c1-c1ccccc1	Ecoli rRNA inh -19.1 (no result: PGC1a acetyl inh) | AID977621 inactive
COC(=O)c1cc2ccccc2n1S(=O)(=O)c1ccccc1	Ecoli rRNA inh -32 | AID977621 inactive | AID977628 inactive
COc1cccc(OC)c1CNC(=O)CCSCc1ccccc1F	Ecoli rRNA inh -35.1 | AID977621 inactive | AID977628 inactive
Cc1ccc(-c2c[n+](CC(=O)OCc3ccccc3)c3n2CCC3)cc1	Ecoli rRNA inh -14 | AID977621 inactive | AID977628 inactive
CN(c1ccccc1)S(=O)(=O)c1cccc(NC(=O)CCNC(=O)c2ccc([N+](=O)[O-])cc2)c1	Ecoli rRNA inh -17 | AID977621 inactive | AID977628 inconclusive
CC(C)Cc1nnc(NS(=O)(=O)Cc2ccccc2)s1	none (no result: Casp6 inh, Ecoli rRNA inh, S100A4 MyoIIA, ERAP1 HTS inh)
Fc1ccc(Br)cc1SCCc1ccncc1	Ecoli rRNA inh -25.2 | AID977621 inactive | AID977628 inactive
